According to ChEMBL document CHEMBL1152431, “p-Guanidinoethyl calixarene and parent phenol derivatives exhibiting antibacterial activities. Synthesis and biological evaluation” (Bioorg Med Chem, 2009):
Active and inactive are the calls of the source. The calls are words filed in the database; no cut-off is given here.

Experiments:
[1] = Selectivity index, ratio of IC50 for human MRC5 cells after 24 hrs to MIC for Staphylococcus aureus ATCC 29213; type: functional
In short: (§1)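 SI computed as the MRC-5 IC50 after 24 h of drug exposure divided by the broth microdilution MIC for the named reference strain.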

[2] = Selectivity index, ratio of IC50 for human MRC5 cells after 24 hrs to MIC for Enterococcus faecalis ATCC 29212; type: functional; in short: as §1
Escherichia coli [3] = assay: Antibacterial activity against Escherichia coli ATCC 25922 after 18 to 24 hrs by broth microdilution method; type: functional
In short: (§2)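 CLSI broth microdilution in Mueller-Hinton broth, with a final inoculum of 1 × 10^5 CFU/mL in U-bottom microplates. Isolate purity was checked at each test by colony morphology and Gram stain. Drug dilutions were added and plates incubated 18–24 h at 35 °C. Growth was read as absorbance at 540 nm to give the MIC.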

Pseudomonas aeruginosa [4] = assay: Antibacterial activity against Pseudomonas aeruginosa ATCC 27853 after 18 to 24 hrs by broth microdilution method; type: functional; in short: as §2
Staphylococcus aureus [5] = assay: Antibacterial activity against Staphylococcus aureus ATCC 25923 after 18 to 24 hrs by broth microdilution method; type: functional; in short: as §2
Staphylococcus aureus [6] = assay: Antibacterial activity against Staphylococcus aureus ATCC 29213 after 18 to 24 hrs by broth microdilution method; type: functional; in short: as §2
Enterococcus faecalis [7] = assay: Antibacterial activity against Enterococcus faecalis ATCC 29212 after 18 to 24 hrs by broth microdilution method; type: functional; in short: as §2
MRC5 [8] = assay: Cytotoxicity against human MRC5 cells after 24 hrs; type: cell-based; conditions: MRC5, 24 h
In short: (§3)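 MRC-5 human embryonic lung fibroblasts were grown in MEM with 10% heat-inactivated FBS and no antibiotics at 37 °C, 5% CO2, and seeded at 10^4 cells/well. After 48 h, drugs were applied at 256 to 1 µg/mL for 24, 48 or 168 h. Viability was read by MTT, or by LDH release for some compounds, as percent of untreated control. IC50 was given as a range; 8 wells per dose, 3 independent experiments.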

MRC5 [9] = assay: Cytotoxicity against human MRC5 cells after 48 hrs; type: cell-based; conditions: MRC5, 48 h; in short: as §3
MRC5 [10] = assay: Cytotoxicity against human MRC5 cells after 168 hrs; type: cell-based; conditions: MRC5, 168 h; in short: as §3
[11] = Selectivity index, ratio of IC50 for human MRC5 cells after 24 hrs to MIC for Escherichia coli ATCC 25922; type: functional; in short: as §1
[12] = Selectivity index, ratio of IC50 for human MRC5 cells after 24 hrs to MIC for Pseudomonas aeruginosa ATCC 27853; type: functional; in short: as §1
[13] = Selectivity index, ratio of IC50 for human MRC5 cells after 24 hrs to MIC for Staphylococcus aureus ATCC 25923; type: functional; in short: as §1
Escherichia coli [14] = assay: Antibacterial activity against Escherichia coli ATCC 25922 upto 256 ug/mL after 18 to 24 hrs by broth microdilution method; type: functional, organism-based; in short: as §2
Pseudomonas aeruginosa [15] = assay: Antibacterial activity against Pseudomonas aeruginosa ATCC 27853 upto 256 ug/mL after 18 to 24 hrs by broth microdilution method; type: functional, organism-based; in short: as §2
Staphylococcus aureus [16] = assay: Antibacterial activity against Staphylococcus aureus ATCC 25923 upto 256 ug/mL after 18 to 24 hrs by broth microdilution method; type: functional, organism-based; in short: as §2
Staphylococcus aureus [17] = assay: Antibacterial activity against Staphylococcus aureus ATCC 29213 upto 256 ug/mL after 18 to 24 hrs by broth microdilution method; type: functional, organism-based; in short: as §2
Enterococcus faecalis [18] = assay: Antibacterial activity against Enterococcus faecalis ATCC 29212 upto 256 ug/mL after 18 to 24 hrs by broth microdilution method; type: functional, organism-based; in short: as §2

Structure (SMILES) | Selectivity Index [1] | Selectivity Index [2] | MIC (Escherichia coli [3]) [µg/mL] | MIC (Pseudomonas aeruginosa [4]) [µg/mL] | MIC (Staphylococcus aureus [5]) [µg/mL] | MIC (Staphylococcus aureus [6]) [µg/mL] | MIC (Enterococcus faecalis [7]) [µg/mL] | IC50 (MRC5 [8]) [µg/mL] | IC50 (MRC5 [9]) [µg/mL] | IC50 (MRC5 [10]) [µg/mL] | Selectivity Index [11] | Selectivity Index [12] | Selectivity Index [13] | Activity (Escherichia coli [14]) | Activity (Pseudomonas aeruginosa [15]) | Activity (Staphylococcus aureus [16]) | Activity (Staphylococcus aureus [17]) | Activity (Enterococcus faecalis [18])
N=C(N)c1ccc(OCCCCCCOc2ccc(C(=N)N)cc2)cc1.O=C(O)C(F)(F)F | 32 | 16 | 8 | 32 | 4 | < 1 | 2 | 32 | 16 | 4 | 4 | 1 | 8 | – | – | – | – | –
Cc1csc(-c2nc(COc3c4cc(CCNC(=N)N)cc3Cc3cc(CCNC(=N)N)cc(c3O)Cc3cc(CCNC(=N)N)cc(c3OCc3csc(-c5nc(C)cs5)n3)Cc3cc(CCNC(=N)N)cc(c3O)C4)cs2)n1.O=C(O)C(F)(F)F | 1 | 2 | 16 | 16 | 8 | 16 | 8 | 16 | 16 | 16 | 1 | 1 | 2 | – | – | – | – | –
N=C(N)NCCCCCCCCCCNC(=N)N.O=C(O)C(F)(F)F [SYNTHALIN A] | 8 | 0.5 | 64 | 128 | 64 | 16 | 256 | 128 | 8 | < 1 | 2 | 1 | 2 | – | – | – | – | –
Cc1cccc(-c2cccc(COc3c4cc(CCNC(=N)N)cc3Cc3cc(CCNC(=N)N)cc(c3O)Cc3cc(CCNC(=N)N)cc(c3OCc3cccc(-c5cccc(C)n5)n3)Cc3cc(CCNC(=N)N)cc(c3O)C4)n2)n1.O=C(O)C(F)(F)F | 1 | 1 | 16 | 16 | 16 | 16 | 16 | 16 | 16 | 16 | 1 | 1 | 1 | – | – | – | – | –
Cc1ccc(-c2ccc(COc3ccc(CCNC(=N)N)cc3)cn2)nc1.O=C(O)C(F)(F)F | >32 | >2 | 8 | 128 | 8 | 4 | 64 | > 128 | > 128 | – | >16 | >1 | >16 | – | – | – | – | –
O=C([O-])C(F)(F)F.[Na+] | – | – | – | – | – | – | – | – | – | – | – | – | – | inactive | inactive | inactive | inactive | inactive
Cc1cccc(-c2cccc(COc3ccc(CCNC(=N)N)cc3)n2)n1.O=C(O)C(F)(F)F | 4 | 0.5 | 128 | 128 | 16 | 8 | 64 | 32 | 16 | 2 | 0.25 | 0.25 | 2 | – | – | – | – | –
N=C(N)NCCc1ccc(O)cc1.O=C(O)C(F)(F)F | >0.5 | – | 512 | > 512 | 512 | 512 | > 512 | > 256 | > 256 | 32 | >0.5 | – | >0.5 | – | – | – | – | –
Cc1csc(-c2nc(COc3ccc(CCNC(=N)N)cc3)cs2)n1.O=C(O)C(F)(F)F | 8 | 1 | 64 | 128 | 16 | 8 | 64 | 64 | 32 | 8 | 1 | 0.5 | 4 | – | – | – | – | –
N=C(N)NCCc1cc2c(O)c(c1)Cc1cc(CCNC(=N)N)cc(c1O)Cc1cc(CCNC(=N)N)cc(c1O)Cc1cc(CCNC(=N)N)cc(c1O)C2.O=C(O)C(F)(F)F | >32 | >8 | 4 | 32 | 8 | 8 | 32 | > 256 | > 256 | 128 | >64 | >8 | >32 | – | – | – | – | –
Cc1ccc(-c2ccc(COc3c4cc(CCNC(=N)N)cc3Cc3cc(CCNC(=N)N)cc(c3O)Cc3cc(CCNC(=N)N)cc(c3OCc3ccc(-c5ccc(C)cn5)nc3)Cc3cc(CCNC(=N)N)cc(c3O)C4)cn2)nc1.O=C(O)C(F)(F)F | >16 | >16 | 32 | 32 | 8 | 8 | 8 | > 128 | > 128 | – | >4 | >4 | >16 | – | – | – | – | –
